Results published in ChEMBL document CHEMBL1155910, “Design of Helicobacter pylori glutamate racemase inhibitors as selective antibacterial agents: a novel pro-drug approach to increase exposure” (Bioorg Med Chem Lett, 2008).
≈ marks a conversion by molar mass, not a printed value.

Key:
Helicobacter pylori [1] = assay: Antibacterial activity against wild type Helicobacter pylori by NCCLS method; assay type: functional
Outline: (§1)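 H. pylori MICs determined following NCCLS guidelines; values carry a twofold variance.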

[2] = Bioavailability in mouse at 40 mg/kg, po; assay type: ADME, organism-based; conditions: in vivo
[3] = Aqueous solubility of compound; assay type: physicochemical; conditions: buffer
[4] = Intrinsic clearance in mouse liver microsome; assay type: ADME; conditions: liver microsomes
Outline: (§2)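 Compounds incubated in vitro with human or mouse liver microsomes; parent and metabolite followed over roughly 30 min incubation; intrinsic clearance expressed as µl/min/mg.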

[5] = Intrinsic clearance in human liver microsome; assay type: ADME; conditions: liver microsomes; outline: as §2
Glutamate racemase = target: T1, Glutamate racemase (Helicobacter pylori (strain ATCC 700392 / 26695) (Campylobacterpylori), UniProt P56068); assay: Inhibition of Helicobacter pylori MurI
T1 sequence (P56068 whole entry): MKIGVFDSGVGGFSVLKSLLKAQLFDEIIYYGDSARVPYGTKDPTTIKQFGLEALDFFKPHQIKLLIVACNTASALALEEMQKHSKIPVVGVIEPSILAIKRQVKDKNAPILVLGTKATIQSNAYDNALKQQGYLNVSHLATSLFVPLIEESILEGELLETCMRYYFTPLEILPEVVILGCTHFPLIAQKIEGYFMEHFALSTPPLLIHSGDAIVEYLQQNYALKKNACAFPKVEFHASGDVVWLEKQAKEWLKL

Helicobacter pylori [6] = assay: Antibacterial activity against hefC-deficient Helicobacter pylori by NCCLS method; assay type: functional; outline: as §1
[7] = Bioavailability in mouse; assay type: ADME, organism-based; conditions: in vivo
[8] = Equilibrium solubility of compound; assay type: physicochemical
Mus musculus = assay: Plasma concentration in mouse at 40 mg/kg, po; assay type: ADME, organism-based; set-up: dose 40 mg/kg, route oral; conditions: in vivo

Structure (SMILES) | MIC (Helicobacter pylori [1]) [µg/mL] | bioavailability [2] [%] | solubility [3] [µM] | microsomal CLint [4] [µL/min/mg] | microsomal CLint [5] [µL/min/mg] | IC50 (Glutamate racemase) [nM] | MIC (Helicobacter pylori [6]) [µg/mL] | bioavailability [7] [%] | solubility thermodynamic [8] [µM] | Cp (Mus musculus) [µg/mL]
Cn1cc(C#N)cc1-c1c2c(=O)n(C)c(=O)n(CC3CC3)c2nn1Cc1ccnc2ccc(Cl)cc12 | 0.5 (≈ 1 µM) | 7.5 | < 0.4 | 50 | < 14 | 26 | 0.25 (≈ 0.5 µM) | < 10 |  | 
Cn1cc(S(N)(=O)=O)nc1-c1c2c(=O)n(C)c(=O)n(CC3CC3)c2nn1Cc1c[nH]c2ccc(Cl)cc12 | > 32 |  |  | > 100 | 56 | 38 | 0.5 (≈ 0.921 µM) |  |  | 
Cc1oc(S(C)(=O)=O)cc1-c1c2c(=O)n(C)c(=O)n(CC3CC3)c2nn1Cc1cn(C)c2ccc(Cl)cc12 | 1 (≈ 1.8 µM) |  |  | > 100 | > 100 | 57 | 0.5 (≈ 0.899 µM) |  |  | 
CNS(=O)(=O)c1cc(-c2c3c(=O)n(C)c(=O)n(CC4CC4)c3nn2Cc2c[nH]c3ccc(Cl)cc23)n(C)c1 | 16 (≈ 28.8 µM) |  |  | > 100 | > 100 | 27 | 0.5 (≈ 0.899 µM) |  |  | 
CONS(=O)(=O)c1cc(-c2c3c(=O)n(C)c(=O)n(CC4CC4)c3nn2Cc2ccnc3ccc(Cl)cc23)n(C)c1 | 16 (≈ 27.4 µM) |  |  |  |  | 55 | 4 (≈ 6.85 µM) |  |  | 
CONS(=O)(=O)c1cc(-c2c3c(=O)n(C)c(=O)n(CC4CC4)c3nn2Cc2c[nH]c3ccc(Cl)cc23)n(C)c1 | 8 (≈ 14 µM) |  |  |  |  | 36 | 8 (≈ 14 µM) |  |  | 
Cn1cc([S+](C)[O-])cc1-c1c2c(=O)n(C)c(=O)n(CC3CC3)c2nn1Cc1c[nH]c2ccc(Cl)cc12 (configuration not stated) | 16 (≈ 30.5 µM) |  |  | > 100 | > 100 | 23 | 4 (≈ 7.62 µM) |  |  | 
Cn1cc([S+](C)[O-])cc1-c1c2c(=O)n(C)c(=O)n(CC3CC3)c2nn1Cc1ccnc2ccc(Cl)cc12 (configuration not stated) | 16 (≈ 29.8 µM) | 10 |  | > 100 | > 100 | 37 | 0.5 (≈ 0.931 µM) |  | 120 (≈ 64.4 µg/mL) | 
Cn1cc(S(C)(=O)=O)cc1-c1c2c(=O)n(C)c(=O)n(CC3CC3)c2nn1Cc1c[nH]c2ccc(Cl)cc12 | 4 (≈ 7.39 µM) |  |  | 64 | 49 | 26 | 0.5 (≈ 0.924 µM) |  |  | 
Cn1cc(S(C)(=O)=O)nc1-c1c2c(=O)n(C)c(=O)n(CC3CC3)c2nn1Cc1c[nH]c2ccc(Cl)cc12 | 16 (≈ 29.5 µM) |  |  | > 100 | 49 | 31 | 2 (≈ 3.69 µM) |  |  | 
CNS(=O)(=O)c1cc(-c2c3c(=O)n(C)c(=O)n(CC4CC4)c3nn2Cc2ccnc3ccc(Cl)cc23)n(C)c1 | 16 (≈ 28.2 µM) |  |  | > 100 | > 100 | 44 | 1 (≈ 1.76 µM) |  |  | 
Cn1cc(S(C)(=O)=O)cc1-c1c2c(=O)n(C)c(=O)n(CC3CC3)c2nn1Cc1cn(C)c2ccc(Cl)cc12 | 16 (≈ 28.8 µM) |  |  | 56 | 23 | 33 | 4 (≈ 7.21 µM) |  |  | 

More lines, now with the values ahead:

MIC (Helicobacter pylori [1]) [µg/mL] | bioavailability [2] [%] | solubility [3] [µM] | microsomal CLint [4] [µL/min/mg] | microsomal CLint [5] [µL/min/mg] | IC50 (Glutamate racemase) [nM] | MIC (Helicobacter pylori [6]) [µg/mL] | bioavailability [7] [%] | solubility thermodynamic [8] [µM] | Cp (Mus musculus) [µg/mL] | Structure (SMILES)
16 (≈ 28.9 µM) |  |  | 56 | 23 | 160 | 4 (≈ 7.22 µM) |  |  |  | Cn1cc(S(C)(=O)=O)nc1-c1c2c(=O)n(C)c(=O)n(CC3CC3)c2nn1Cc1ccnc2ccc(Cl)cc12
4 (≈ 6.96 µM) |  |  | 22 | 19 | 59 | 4 (≈ 6.96 µM) |  |  |  | Cn1c(=O)c2c(-c3oc(S(C)(=O)=O)cc3Cl)n(Cc3ccnc4ccc(Cl)cc34)nc2n(CC2CC2)c1=O
4 (≈ 7.22 µM) |  |  | 61 | 22 | 51 |  |  |  |  | Cc1oc(S(C)(=O)=O)cc1-c1c2c(=O)n(C)c(=O)n(CC3CC3)c2nn1Cc1ccnc2ccc(Cl)cc12
2 (≈ 3.62 µM) | 60 |  | < 14 | 20 | 34 | 0.5 (≈ 0.904 µM) |  |  | 1.2 | Cn1cc(S(C)(=O)=O)cc1-c1c2c(=O)n(C)c(=O)n(CC3CC3)c2nn1Cc1ccnc2ccc(Cl)cc12
32 (≈ 57.8 µM) |  |  | < 14 | 22 | 16 | 0.25 (≈ 0.451 µM) |  |  |  | Cn1cc(S(N)(=O)=O)cc1-c1c2c(=O)n(C)c(=O)n(CC3CC3)c2nn1Cc1ccnc2ccc(Cl)cc12
> 64 |  |  | 14 | 17 | 1500 | > 64 |  |  |  | Cn1c(=O)c2c(-c3ccc(S(C)(=O)=O)o3)n(Cc3ccnc4ccc(Cl)cc34)nc2n(CC2CC2)c1=O
